# GPR7 antagonist: GPR7 receptor antagonists, primary screen, cell-based, fluorescence, single concentration. Neuropeptides B/W receptor type 1 (Homo sapiens), P48145. GPR7-expressing cells, fluorescence antagonist assay. inhibition, % at 4.4 µM. 290,000 tested, 1.1% active. AID 1861, 2009; in the data active = inhibition above about 16%, passing the limit was not always enough;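 also: cells stimulated with the agonist NPW; 0% = agonist with vehicle and 100% = vehicle without agonist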
# Target sequence (P48145 whole entry, looked up): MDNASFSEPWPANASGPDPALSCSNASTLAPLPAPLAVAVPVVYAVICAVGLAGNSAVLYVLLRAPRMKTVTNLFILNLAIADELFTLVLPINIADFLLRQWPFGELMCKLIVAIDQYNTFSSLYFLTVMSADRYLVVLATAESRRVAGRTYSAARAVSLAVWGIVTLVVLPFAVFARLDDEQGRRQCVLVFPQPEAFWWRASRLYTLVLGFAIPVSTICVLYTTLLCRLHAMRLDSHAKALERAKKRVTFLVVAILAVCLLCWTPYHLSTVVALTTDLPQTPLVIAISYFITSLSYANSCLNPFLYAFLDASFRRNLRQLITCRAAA
# TAAR1 antagonist: human TAAR1 antagonists, primary screen, Fluo-8 calcium fluorescence, CHO RD-HGA16 cells; AID 624466, 2012; 360,000 tested, 1.5% active; inhibition, % at 3 µM; Trace amine-associated receptor 1 (Homo sapiens), Q96RJ0; antagonist;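 active = inhibition above a per-plate cutoff, the mean inhibition of test compounds on that plate plus 3 SD, cut at about 49% in these data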;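 also: 0% = DMSO plus EC80 beta-PEA response and 100% = DMSO alone without agonist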
#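 Material: CHO RD-HGA16 cells bearing hTAAR1; compound dosing: one-point dosing, 3 µM nominal final; schedule: dye loading 75 min at 37 °C, then 30 min room temperature; measured by: calcium fluorescence with Fluo-8; control set: vehicle and agonist controls; replication: n of 1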
# TAAR1 ag: human TAAR1 agonists, primary screen, Fluo-8 calcium fluorescence, CHO RD-HGA16 cells. Trace amine-associated receptor 1 (Homo sapiens), Q96RJ0. activation, % at 3 µM. 360,000 tested, 0.99% active. vehicle wells 0%, saturating PEA agonist 100%;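 active = activation above the mean activation of all test compounds in the run plus 3 SD, cut at about 38% in these data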
#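 Signal – calcium-sensitive Fluo-8 signal, excitation 470-495, emission 515-575 nm · System – RD-HGA16 (CHO) cells co-expressing Gα16 and hTAAR1 · Incubation – 17-24 h seeding, 75 min 37 °C dye, 30 min RT · Compound dosing – 3 µM single concentration · Repeats – no replicates (n 1)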
# CHO parental Ca: ATP-evoked calcium signal inhibitors, parental CHO, primary screen, counter-screen for OX1R antagonist project, cell-based, fluorescence, Fluo-8 calcium dye; parental CHO-K1, ATP-induced calcium, Fluo-8 fluorescence; 330,000 tested, 0.63% active; inhibition, % at 5.6 µM;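 active = inhibition above that plate's mean sample inhibition plus 3 SD, cut at about 26% in these data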;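 also: 0% = ATP-challenged DMSO wells and 100% = DMSO wells without ATP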
#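 material = parental CHO cells | also added = ATP as calcium-mobilizing challenge | dosing = single point at 5.6 µM | detection = intracellular calcium via Fluo-8 no-wash fluorescent dye | read-out = % inhibition | benchmarks = low control ATP plus DMSO, high control DMSO only | repeats = one well per compound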
# OX1R antag-1: antagonists of human orexin 1 receptor (OX1R) | OX1R-expressing cells, FRET antagonist read-out | Orexin/Hypocretin receptor type 1 (Homo sapiens), O43613 | inhibition, % at 6.6 µM | 330,000 tested, 1.8% active; in the data active = inhibition mostly above about 38%, no sharp cut-off; inactive = mostly below about 40%;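 also: 0% = agonist challenge alone and 100% = reference antagonist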
# OX1R antag-2: OX1R (HCRTR1) antagonists, primary screen, fluorescence, CHO/OX1R cells, Fluo-8 calcium, orexin A | Orexin/Hypocretin receptor type 1 (Homo sapiens), O43613 | Fluo-8 calcium fluorescence | inhibition, % at 5 µM | 330,000 tested, 0.43% active | AID 434989, 2010;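 active = inhibition above its plate's threshold, mean inhibition of all tested compounds on the plate plus 3 SD, cut at about 37% in these data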;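 also: 0% = orexin A challenge wells and 100% = SB-334867-A antagonist wells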
# The depositor's hits bear a star; · = no result shown. Sampled rows, rich in hits. Any-hit rate of the full collection: about 4.5%.
SMILES,GPR7 antagonist,TAAR1 antagonist,TAAR1 ag,CHO parental Ca,OX1R antag-1,OX1R antag-2
CC(Oc1ccccc1F)c1nnc(SCC(=O)Nc2ccc(N3CCOCC3)cc2)o1 (stereo not drawn),·,3,-1,10,5,-4
Cn1ccnc1C(=O)c1ccc(NN)c([N+](=O)[O-])c1,-16,1,-1,-16,53*,-36
CC(C)c1[nH]nc2c1C(c1ccc3c(c1)OCO3)NC2=O (stereo not drawn),·,-9,3,·,·,·
Cc1c(C=O)c(=O)n(-c2ccccc2)n1-c1ccccc1,20*,1,-4,4,38,-14
CC1CCN(S(=O)(=O)c2ccc(C(=O)NCc3ccc4c(c3)OCO4)cc2)CC1,7,58*,17,-4,-2,-22
COC(=O)c1cc2ccccc2oc1=O,-9,-13,4,-4,31,-21
COCCNc1ncnc2c1cnn2-c1ccc(Cl)cc1,20*,1,4,-4,13,4
COc1cc(OC)c(-c2c3cc(O)c(=O)cc-3oc3cc(O)c(O)cc23)cc1OC,-4,71*,367*,74*,17,105*
CN(CCCS(=O)(=O)[O-])c1ccc(/C=C/c2ccc3ccccc3[n+]2C)cc1,-1,-14,2,·,·,·
O=C(COC(=O)c1ccc2c(c1[N+](=O)[O-])C(=O)c1ccccc1C2=O)NC1CC1,-16,13,3,21,74*,9
O=C(CN1C(=O)NC2(CCCC2)C1=O)NCCN1C(=O)S/C(=C\c2ccccc2F)C1=O,·,18,4,-22,51*,-18
CCCCCCSc1cc(-c2nc3ccc(C)cn3c2NCCCC)ccc1OC,·,48,11,27,9,36
CC(C)CCNc1ncnc2c1nnn2Cc1ccccc1Cl,0,21,40*,-10,21,-34
Cn1ccc(NC(=O)c2ccc([N+](=O)[O-])cc2)n1,·,-10,6,-14,29*,-10
COc1ccc(NC(=O)c2cc3c(=O)n(C)c4ccccc4c3n2C)cc1OC,-8,5,4,-11,43*,-21
CC(C)CCNC(=S)Nc1ccc([N+](=O)[O-])cc1,22*,28,6,28,45,39
Cc1ccc(C)n1-n1c(C)nc2sc(-c3ccccc3)cc2c1=O,9,12,0,39*,57,27
Cc1c(NC(=O)CN2C(=O)c3cccc4cccc2c34)c(=O)n(-c2ccccc2)n1C,-1,-13,6,-7,76*,-13
CCOc1ccccc1CNS(=O)(=O)c1ccc(-c2cnc(C3CC3)o2)cc1,1,58*,4,33*,45,24
Cn1cnnc1SCc1ccc(C(=O)N=Nc2c(O)n(Cc3ccc(Cl)cc3)c3ccccc23)cc1,-4,24,10,-17,12,1
Cc1cc(N2CCN(S(=O)(=O)c3ccc(Cl)cc3)CC2)c2ccccc2n1,-5,31,21,58*,30,24
OCC1OC(C(N=Nc2ccccc2)=NNc2ccccc2)C(O)C1O (stereo not drawn),·,-31,1,·,·,·
O=C(Nc1c[nH]c(=O)[nH]c1=O)c1cc([N+](=O)[O-])cc([N+](=O)[O-])c1,-1,2,3,0,69*,-1
COc1ccc(NC(=O)Cn2nnc(-c3ccccc3NS(=O)(=O)c3ccc(OC)cc3)n2)cc1,26*,4,0,39*,32,30
CCOC(=O)C1=C(COC(=O)C2CC(=O)N(c3ccc(C)cc3)C2)NC(=O)NC1C (stereo not drawn),·,-13,1,-16,9,-7
COc1ccc(-n2c(CSc3ccc(Cl)cc3)n[nH]c2=S)cc1,·,-13,2,·,·,·

# Source: PubChem
